# Legend:
# [1] = tested on: Mycobacterium tuberculosis; assay: Antimycobacterial activity MDR/XDR against Mycobacterium tuberculosis isolate 9449/2007 incubated for 14 days by micromethod; format: functional; settings: for MIC99: isolate 9449/2007, 336 h
# [2] = tested on: Mycobacterium tuberculosis; assay: microbe, parasite or virus in culture; settings: isolate 234/2005, 336 h
# Mycobacterium kansasii [3] = assay: Antimycobacterial activity against Mycobacterium kansasii CNCTC My 235/80 incubated for 14 days by micromethod; format: functional; settings: for MIC99: Mycobacterium kansasii, CNCTC My 235/80, 336 h
# Outline: (§1)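 M. kansasii MIC by micromethod in Sula's semisynthetic medium. Inoculum was a 1.0 McFarland suspension diluted 10^-4, 0.1 mL per well. Compounds were dissolved in DMSO and tested at 32 to 0.03 µM in twofold steps. […] INH and RIF were reference drugs.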
# [4] = tested on: Mycobacterium tuberculosis; assay: Antimycobacterial activity MDR/XDR against Mycobacterium tuberculosis isolate 8666/2010 incubated for 14 days by micromethod; format: functional; settings: for MIC99: isolate 8666/2010, 336 h
# [5] = tested on: Mycobacterium tuberculosis; assay: Antimycobacterial activity MDR/XDR against Mycobacterium tuberculosis isolate 7357/1998 incubated for 14 days by micromethod; format: functional; settings: for MIC99: isolate 7357/1998, 336 h
# [6] = tested on: Mycobacterium tuberculosis; assay: Antimycobacterial activity MDR/XDR against Mycobacterium tuberculosis isolate Praha 1 incubated for 14 days by micromethod; format: functional; settings: for MIC99: isolate Praha 1, 336 h
# [7] = tested on: Mycobacterium tuberculosis; assay: Antimycobacterial activity against Mycobacterium tuberculosis H37Rv CNCTC My 331/88 incubated for 14 days by micromethod; format: functional; settings: for MIC99: Mycobacterium tuberculosis, H37Rv CNCTC My 331/88, 336 h
# Outline: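 Strain H37Rv was tested in Sula's semisynthetic medium by micromethod. The basic suspension was set to 1.0 McFarland and diluted 10^-3, with 0.1 mL added per well. Compounds were added from DMSO at 32 to 0.03 µM. […] INH and RIF were used as standards.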
# [8] = tested on: Mycobacterium tuberculosis; assay: Antimycobacterial activity MDR/XDR against Mycobacterium tuberculosis isolate Praha 131 incubated for 14 days by micromethod; format: functional; settings: for MIC99: isolate Praha 131, 336 h
# Mycobacterium kansasii [9] = assay: Antimycobacterial activity against Mycobacterium kansasii 6509/96 incubated for 14 days by micromethod; format: functional; settings: for MIC99: Mycobacterium kansasii, 6509/96, 336 h; outline: as §1
# Mycobacterium avium = assay: Antimycobacterial activity against Mycobacterium avium CNCTC My 330/88 incubated for 14 days by micromethod; format: functional; settings: for MIC99: Mycobacterium avium, CNCTC My 330/88, 336 h
# Outline: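 Micromethod MIC assay in Sula's semisynthetic medium. The inoculum was a 1.0 McFarland suspension diluted 10^-5, with 0.1 mL added per well. Compounds were dissolved in DMSO and tested at 1000 to 1 µM in two-fold steps. Plates were incubated at 37 °C for 14 days. […] INH and RIF were the reference drugs.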
# [10] = tested on: Mycobacterium tuberculosis; assay: Antimycobacterial activity MDR/XDR against Mycobacterium tuberculosis isolate Praha 4 incubated for 14 days by micromethod; settings: isolate Praha 4, 336 h
# COS-1 = assay: Cytotoxicity against African green monkey COS1 cells assessed as reduction in cell viability incubated for 48 hrs by CellTiter 96 aqueous one solution cell proliferation assay; format: cell-based; settings: Chlorocebus aethiops, COS-1, 48 h
# Outline: (§2)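 Caco-2, HepG2, A431 and COS-1 cells were exposed 48 h to compound or DMSO vehicle (0.1%) in Opti-MEM reduced-serum medium. MTS reagent was added for 4 h and formazan absorbance read at 490 nm. A 10% SDS toxic control was added 45 min before MTS. Vehicle and SDS were set to 100% and 0% viability; values given as relative viability at 30 µM. Triplicates, repeated at least three times.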
# [11] = Cytotoxicity against human A431 cells assessed as cell viability at 30 uM incubated for 48 hrs by CellTiter 96 aqueous one solution cell proliferation assay; format: cell-based, A-431; settings: read-out: Activity; outline: as §2
# [12] = Solubility in pH 3.0 citrate buffer by HPLC method; format: physicochemical
# Outline: (§3)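 Salt (15 mg) was shaken 2 h at room temperature in 1 mL 0.05 M citrate pH 3, 1 mL 0.1 M acetate pH 5, or 5 mL PBS pH 7.4. Suspensions were decanted and filtered (0.22 µm PTFE). Citrate and acetate solutions were diluted 500-fold in water/acetonitrile 1:1. Analysis by HPLC with diode-array detection on a C18 column at 30 °C. At least 4 repeats.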
# [13] = Cytotoxicity against human HepG2 cells assessed as cell viability at 30 uM incubated for 48 hrs by CellTiter 96 aqueous one solution cell proliferation assay; format: cell-based; settings: read-out: Activity; outline: as §2
# [14] = Cytotoxicity against African green monkey COS1 cells assessed as cell viability at 30 uM incubated for 48 hrs by CellTiter 96 aqueous one solution cell proliferation assay; format: cell-based; settings: chlorocebus aethiops, COS-1 cells; read-out: Activity; outline: as §2
# [15] = Solubility in pH 7.4 PBS buffer by HPLC method; format: physicochemical; outline: as §3
# [16] = Cytotoxicity against human Caco2 cells assessed as cell viability at 30 uM incubated for 48 hrs by CellTiter 96 aqueous one solution cell proliferation assay; format: cell-based; settings: Caco-2 cells, read-out: Activity; outline: as §2
# HepG2 = assay: Cytotoxicity against human HepG2 cells assessed as reduction in cell viability incubated for 48 hrs by CellTiter 96 aqueous one solution cell proliferation assay; format: cell-based; settings: HepG2, 48 h; outline: as §2
# Caco-2 = assay: Cytotoxicity against human Caco2 cells assessed as reduction in cell viability incubated for 48 hrs by CellTiter 96 aqueous one solution cell proliferation assay; format: cell-based; settings: Caco-2, 48 h; outline: as §2
# [17] = Solubility in pH 5 acetate buffer by HPLC method; format: physicochemical; outline: as §3
# A-431 = assay: Cytotoxicity against human A431 cells assessed as reduction in cell viability incubated for 48 hrs by CellTiter 96 aqueous one solution cell proliferation assay; format: cell-based; settings: A-431, 48 h; outline: as §2
# [18] = Solubility in pure water at room temperature by HPLC method; format: physicochemical
Compound,MIC99 (Mycobacterium kansasii [3]) [µM],MIC99 [7] [µM],MIC99 (Mycobacterium kansasii [9]) [µM],MIC99 (Mycobacterium avium) [µM],further results
CO[C@H]1/C=C/O[C@@]2(C)Oc3c(C)c(O)c4c(O)c(c(/C=N/N5CCN(C)CC5)c(O)c4c3C2=O)NC(=O)/C(C)=C\C=C\[C@H](C)[C@H](O)[C@@H](C)[C@@H](O)[C@@H](C)[C@H](OC(C)=O)[C@@H]1C [RIFAMPIN],0.25,0.25,0.125,32,MIC99 [1]: > 8 µM; MIC99 [2]: > 8 µM; MIC99 [4]: > 8 µM; MIC99 [5]: > 8 µM; MIC99 [6]: > 8 µM; MIC99 [8]: > 8 µM; MIC99 [10]: > 8 µM
O=[N+]([O-])c1cc(-c2nnn(CCCN3CCCCC3)n2)cc([N+](=O)[O-])c1,16,4,16,62.5,
CN[C@@H]1[C@H](O[C@H]2[C@H](O[C@H]3[C@H](O)[C@@H](O)[C@H](N=C(N)N)[C@@H](O)[C@@H]3N=C(N)N)O[C@@H](C)[C@]2(O)C=O)O[C@@H](CO)[C@H](O)[C@H]1O [STREPTOMYCIN],,,,,MIC99 [1]: > 32 µM; MIC99 [4]: > 32 µM; MIC99 [5]: > 32 µM; MIC99 [8]: > 32 µM; MIC99 [10]: > 32 µM
NCC[C@H](O)C(=O)N[C@@H]1C[C@H](N)[C@@H](O[C@H]2O[C@H](CN)[C@@H](O)[C@H](O)[C@H]2O)[C@H](O)[C@H]1O[C@H]1O[C@H](CO)[C@@H](O)[C@H](N)[C@H]1O [AMIKACIN],,,,,MIC99 [8]: > 32 µM
O=[N+]([O-])c1cc(-c2nnc(SCCCN3CCOCC3)o2)cc([N+](=O)[O-])c1,8,8,16,125,
GENTAMICIN,,,,,MIC>99 [1]: 1 µM; MIC>99 [4]: 2 µM; MIC>99 [5]: 1 µM; MIC>99 [6]: 1 µM; MIC>99 [8]: > 8 µM
O=[N+]([O-])c1cc(-c2nnn(CCCN3CCOCC3)n2)cc([N+](=O)[O-])c1,16,16,16,500,
CC1COc2c(N3CCN(C)CC3)c(F)cc3c(=O)c(C(=O)O)cn1c23 (stereo not drawn) [OFLOXACIN],,,,,MIC99 [10]: > 16 µM
O=[N+]([O-])c1cc(-c2nnc(SCCCN3CCCCC3)o2)cc([N+](=O)[O-])c1,32,8,16,62.5,
O=[N+]([O-])c1cc(CSc2nnc(CCCCCN3CCOCC3)o2)cc([N+](=O)[O-])c1,8,8,8,125,
CN1CCN(CCCSc2nnc(-c3cc([N+](=O)[O-])cc([N+](=O)[O-])c3)o2)CC1,16,> 32,> 32,125,
Cl.Cl.O=[N+]([O-])c1cc(CSc2nnc(CCCCCN3CCN(Cc4ccccc4)CC3)o2)cc([N+](=O)[O-])c1,2,2,,32,"MIC99 [1]: 2 µM; IC50 (COS-1): > 30 µM; viability at 48 h, 30 µM [11]: 86%; solubility [12]: 18000 µM; viability at 48 h, 30 µM [13]: 112%; MIC99 [2]: 2 µM; viability at 48 h, 30 µM [14]: 99%; solubility [15]: 113 µM; MIC99 [4]: 2 µM; viability at 48 h, 30 µM [16]: 105%; IC50 (HepG2): > 30 µM; MIC99 [5]: 2 µM; MIC99 [6]: 2 µM; IC50 (Caco-2): > 30 µM; MIC99 [8]: 2 µM; MIC>99 (Mycobacterium kansasii [9]): 2 µM; solubility [17]: 9000 µM; IC50 (A-431): > 30 µM; MIC99 [10]: 2 µM; solubility [18]: 17100 µM"
CN1CCN(CCCCCc2nnc(SCc3cc([N+](=O)[O-])cc([N+](=O)[O-])c3)o2)CC1,> 32,32,> 32,250,
O=[N+]([O-])c1cc(CSc2nnc(CCCCCN3CCCCC3)o2)cc([N+](=O)[O-])c1,16,16,32,62.5,
CN1CCN(CCCc2nnc(SCc3cc([N+](=O)[O-])cc([N+](=O)[O-])c3)o2)CC1,> 32,> 32,> 32,1000,
O=[N+]([O-])c1cc(CSc2nnc(CCCCCN3CCN(Cc4ccccc4)CC3)o2)cc([N+](=O)[O-])c1,,,2,,MIC>99 (Mycobacterium kansasii [3]): 2 µM; MIC>99 [7]: 1 µM; MIC>99 (Mycobacterium avium): 16 µM
NNC(=O)c1ccncc1 [ISONIAZID],> 250,,4,> 250,
CN1CCN(CCCn2nnc(-c3cc([N+](=O)[O-])cc([N+](=O)[O-])c3)n2)CC1,32,> 32,> 32,250,
O=[N+]([O-])c1cc(CSc2nnc(CCCN3CCOCC3)o2)cc([N+](=O)[O-])c1,8,8,8,500,
O=[N+]([O-])c1cc(-c2nnn(CCCN3CCN(Cc4ccccc4)CC3)n2)cc([N+](=O)[O-])c1,2,1,1,8,
O=[N+]([O-])c1cc(CSc2nnc(CCCN3CCN(Cc4ccccc4)CC3)o2)cc([N+](=O)[O-])c1,2,2,2,32,
O=[N+]([O-])c1cc(CSc2nnc(CCCN3CCCCC3)o2)cc([N+](=O)[O-])c1,16,16,16,250,
O=[N+]([O-])c1cc(-c2nnc(SCCCN3CCN(Cc4ccccc4)CC3)o2)cc([N+](=O)[O-])c1,1,0.125,0.5,2,

# — ChEMBL document CHEMBL4043195, “Development of water-soluble 3,5-dinitrophenyl tetrazole and oxadiazole antitubercular agents” (Bioorg Med Chem, 2017)
